The results in this text go back to ChEMBL document CHEMBL4732102, “Sustainable, three-component, one-pot procedure to obtain active anti-flavivirus agents” (Eur J Med Chem, 2021).

Data set [1] in a line: Selectivity index, ratio of CC50 for human Huh-7 cells to EC50 for dengue virus 2 EDEN 3295 infected in human Huh-7 cells. Particulars: read-out: Ratio CC50/EC50. In kind it is toxicity, cell-based.
The nature of data set [2]: Selectivity index, ratio of CC50 for human Huh-7 cells to EC50 for Zika virus H/PF/2013 infected in human Huh-7 cells. The class given is toxicity, cell-based. Particulars: read-out: Ratio CC50/EC50.
In data set [3] the test system is dengue virus type 2. Description: Inhibition of Dengue virus 2 full length NS5 RNA-dependent RNA polymerase assessed as reduction in de novo initiation activity at 30 uM incubated for 1 hr relative to control. The essentials:
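De novo initiation assay: 100 nM full-length DENV-2 NS5 with 100 nM in vitro transcribed DENV-2 5'UTR-3'UTR RNA, 20 µM each of ATP, GTP and UTP, and 5 µM Atto-CTP. Buffer Tris-HCl pH 7.5 with KCl, 1 mM MgCl2, 0.3 mM MnCl2, Triton X-100 and 10 µM cysteine. Compound at 30 µM; 1 h at 37 °C. Read-out by alkaline phosphatase-released AttoPhos fluorescence (422/566 nm).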

The test system of data set [4] is dengue virus type 2. Briefly: Inhibition of Dengue virus 2 full length NS5 RNA-dependent RNA polymerase assessed as reduction in elongation activity at 30 uM incubated for 1 hr relative to control. The essentials: (§1)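 Elongation (primer-dependent) assay: 100 nM full-length DENV-2 NS5, 100 nM U30-3'UTR template and 3 µM Atto-ATP in 50 mM Tris-HCl pH 7.5, 10 mM KCl, 0.5 mM MnCl2, Triton and 10 µM cysteine. Run 1 h at 37 °C; stopped with alkaline phosphatase and AttoPhos fluorescence read at 422/566 nm. Single point at 30 µM; IC50 is average ± SE of one experiment in duplicate.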

Data set [5] is described as follows: Inhibition of Dengue virus 2 full length NS5 RNA-dependent RNA polymerase assessed as reduction in elongation activity incubated for 1 hr. On the set-up: species or system dengue virus type 2. In a few lines:
as §1

Data set [6] is described as follows: (§2) Cytotoxicity against human Huh-7 cells assessed as reduction in cell viability incubated for 48 hrs by celltiter glo luminescent assay. The class given is cell-based. Particulars: Huh-7 cells. In a few lines:
(§3)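 Huh-7 cells (2 × 10^4 seeded, DMEM with 10% FBS) exposed to compound for 48 h at 37 °C. Viability read by CellTiter-Glo luminescence as percent of untreated control. CC50 derived from the viability curve.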

Data set [7] has as its system dengue virus type 2. Briefly: Antiviral activity against dengue virus 2 EDEN 3295 infected in human Huh-7 cells assessed as reduction in virus replication incubated for 48 hrs by plaque reduction assay. The class given is functional, organism-based. To be noted: EDEN 3295, Huh-7, 48 h. The essentials: (§4)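 Huh-7 cells (1 × 10^5 seeded) infected 1 h at 37 °C with ZIKV H/PF/2013 at MOI 0.5 or DENV-2 EDEN3295 at MOI 0.3. Dose–response treatment from 0.01 to 100 µM followed, 24 h for ZIKV and 48 h for DENV-2. Supernatant titre measured by BHK-21 plaque assay. EC50 taken from a sigmoidal fit of titre versus concentration; average ± SE of one experiment in duplicate.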
For orientation: In a plaque reduction assay, fewer plaques than in the control indicate reduced infectivity or spread.

The test system of data set [8] is Zika virus. Briefly: Antiviral activity against Zika virus H/PF/2013 infected in human Huh-7 cells assessed as reduction in virus replication at 10 uM incubated for 24 hrs by plaque reduction assay relative to control. In kind it is functional. Set-up: scale not given: the % may be the effect or the level left. The essentials: (§5)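 Huh-7 cells (1 × 10^5 seeded) infected 1 h at 37 °C with DENV-2 EDEN3295 (MOI 0.3) or ZIKV H/PF/2013 (MOI 0.5). Infected cells then treated at a single 10 µM concentration, 24 h for ZIKV and 48 h for DENV-2. Clarified supernatant titred by BHK-21 plaque assay. Viral titre reduction expressed as percent inhibition.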

The subject of data set [9] is Zika virus. Briefly: Antiviral activity against Zika virus H/PF/2013 infected in human Huh-7 cells assessed as reduction in virus replication incubated for 24 hrs by plaque reduction assay. To be noted: H/PF/2013, Huh-7, 24 h. The class given is functional, organism-based. The essentials:
as §4

The subject of the next data set is Huh-7. The description is as §2. Particulars: huh-7, 48 h. The class given is cell-based. The essentials: as §3
In data set [10] the test system is dengue virus type 2. Briefly: Antiviral activity against dengue virus 2 EDEN 3295 infected in human Huh-7 cells assessed as reduction in virus replication at 10 uM incubated for 48 hrs by plaque reduction assay relative to control. The class given is functional. On the set-up: scale not given: the % may be the effect or the level left. The essentials:
as §5

Each structure is given as a SMILES string. Active and inactive are the calls of the source. No cut-off for these calls is given here. Some results are limits rather than exact numbers.

Turning to `C#C[C@@]1(O)[C@H](O)[C@@H](CO)O[C@H]1n1ccc2c(N)ncnc21`, the values for the selectivity ratio in [1] and in [2] were 100 and > 100, respectively.

For orientation: inhibition means the share of the control response that was lost under treatment. What is called IC50 is the concentration that inhibits the measured activity by half. The term CC50 denotes the concentration that lowers cell viability or growth by half. A word on the EC50: it is the concentration at which the effect is half-maximal. With `O=C(NCC1(C(=O)O)CC1)c1cc(-c2ccccc2)c(=O)n2c1sc1ccc(OC3CCCCC3)cc12`, the inhibition came out at 68.1% in the data set with dengue virus type 2 [3] and 96.7% in the data set with dengue virus type 2 [4]. In data set [5] (read-out: IC50), the IC50 came out at 17.8 µM. The CC50 at 48 h in data set [6] stood at 100 µM. The EC50 in the data set on dengue virus type 2 [7] amounted to 7.5 µM. Also, in the data set with Zika virus [8], the Activity is 15.8%. Also, in data set [1], the selectivity ratio is 13.3.

For `C[C@H](CO)NC(=O)c1cc(-c2ccccc2)c(=O)n2c1sc1ccc(OC3CCCCC3)cc12`, the inhibition result with dengue virus type 2 [3] was “inactive”. For the same molecule, in the data set with dengue virus type 2 [4], the inhibition worked out at 42.7%. In addition, the IC50 entry in data set [5] is on record as “Not Active”. Further, the CC50 at 48 h in data set [6] came out at 17.9 µM. Further, the EC50 in the data set on dengue virus type 2 [7] was 5.8 µM; with Zika virus [9] it was 7.3 µM. In addition, the values for the selectivity ratio in [1] and in data set [2] were 3 and 2.4, respectively.

With `NC(=O)CCNC(=O)c1cc(-c2ccccc2)c(=O)n2c1sc1ccc(OC3CCCCC3)cc12`, in the data set on dengue virus type 2 [3], the inhibition entry is “inactive”. The inhibition in the data set with dengue virus type 2 [4] is 37.2%. Also, the IC50 entry in [5] is “Not Active”. The CC50 at 48 h in data set [6] was found to be 52.3 µM. In addition, the EC50 turned out to be 0.9 µM in the data set on dengue virus type 2 [7] and 7.3 µM in the data set on Zika virus [9]. For the same molecule, the selectivity ratio in [1] was found to be 58; in data set [2], 7.1.

As to `CC(C)(CC(=O)O)NC(=O)c1cc(-c2ccccc2)c(=O)n2c1sc1ccc(OC3CCCCC3)cc12`, the inhibition was 81.5% in the data set with dengue virus type 2 [3] and 95.9% in the data set on dengue virus type 2 [4]. Also, the IC50 in data set [5] (read-out: IC50) was 23.2 µM. In addition, the CC50 at 48 h in data set [6] turned out to be 100 µM. Also, in the data set with dengue virus type 2 [7], the EC50 was 3.1 µM. Further, the Activity in the data set with Zika virus [8] came to 10.6%. Further, the selectivity ratio in data set [1] is 32.

Regarding `C[C@@H](CO)NC(=O)c1cc(-c2ccccc2)c(=O)n2c1sc1ccc(OC3CCCCC3)cc12`, in the data set on dengue virus type 2 [3], the inhibition entry was “inactive”. Further, in the data set on dengue virus type 2 [4], the inhibition was 42.5%. Moreover, the IC50 entry in data set [5] is given as “Not Active”. The CC50 at 48 h in data set [6] was found to be 21.7 µM. Further, the EC50 stood at 1.1 µM with dengue virus type 2 [7] and 8.1 µM in the data set with Zika virus [9]. The selectivity ratio in data set [1] came to 20; in data set [2], 2.6.

Consider `O=C(c1cc(-c2ccccc2)c(=O)n2c1sc1ccc(OC3CCCCC3)cc12)N1CCCC(O)C1` (racemic), for which the inhibition result in the data set with dengue virus type 2 [3] was “inactive”. In addition, in the data set with dengue virus type 2 [4], the inhibition stood at 36.9%. In data set [5], the IC50 entry is recorded as “Not Active”. In [6], the CC50 at 48 h came to 22.2 µM. For the same molecule, the EC50 was 1.3 µM with dengue virus type 2 [7] and 11.1 µM in the data set on Zika virus [9]. For the same molecule, the selectivity ratio in [1] is 17; in [2] it was 2.

`O=C(O)CC(NC(=O)c1cc(-c2ccccc2)c(=O)n2c1sc1ccc(OC3CCCCC3)cc12)c1ccccc1` (racemic): the inhibition in the data set with dengue virus type 2 [3] is 79.3%; in the data set on dengue virus type 2 [4] it was 96.2%. The IC50 in data set [5] (read-out: IC50) came to 10.4 µM. For the same molecule, in data set [6], the CC50 at 48 h was determined as 100 µM. Besides, the EC50 was 1.2 µM with dengue virus type 2 [7] and 5 µM in the data set on Zika virus [9]. Further, the selectivity ratio amounted to 83 in [1] and 20 in [2].

`O=C(O)C1CCN(C(=O)c2cc(-c3ccccc3)c(=O)n3c2sc2ccc(OC4CCCCC4)cc23)C1` (racemic): the inhibition in the data set with dengue virus type 2 [3] came to 11%; with dengue virus type 2 [4] it was 64.6%. Further, in data set [5], the IC50 result was “Not Active”. Further, in data set [6], the 50% cytotoxic concentration (CC50) at 48 h was > 100 µM. For the same molecule, the figures for the EC50 in the data set with dengue virus type 2 [7] and in the data set with Zika virus [9] were 6.4 µM and 8.2 µM, respectively. In addition, the selectivity ratio in [1] is > 15.6; in [2] it was > 12.2.

On to `CC(C)C(CC(=O)O)NC(=O)c1cc(-c2ccccc2)c(=O)n2c1sc1ccc(OC3CCCCC3)cc12` (racemic), for which the results for the inhibition with dengue virus type 2 [3] and in the data set with dengue virus type 2 [4] were 75% and 92.8%, respectively. Further, the IC50 in data set [5] (read-out: IC50) worked out at 22.1 µM. In [6], the CC50 at 48 h turned out to be 100 µM. Moreover, the EC50 in the data set with dengue virus type 2 [7] was 8.4 µM. In addition, the Activity in the data set on Zika virus [8] came to 47.4%. Besides, in data set [1], the selectivity ratio turned out to be 12.

On to `CC(CC(=O)O)NC(=O)c1cc(-c2ccccc2)c(=O)n2c1sc1ccc(OC3CCCCC3)cc12` (racemic), for which the inhibition with dengue virus type 2 [3] is 22.7%; with dengue virus type 2 [4], 69.3%. Further, the IC50 result in [5] is “Not Active”. Moreover, the CC50 result with Huh-7 is listed as “Not Active”. The Activity with dengue virus type 2 [10] is reported as 68.1%; in the data set with Zika virus [8], 29%.

As to `O=C(O)C1CCCN(C(=O)c2cc(-c3ccccc3)c(=O)n3c2sc2ccc(OC4CCCCC4)cc23)C1` (racemic), the inhibition result in the data set on dengue virus type 2 [3] is “inactive”. Moreover, the inhibition in the data set on dengue virus type 2 [4] was 64.9%. Moreover, the IC50 entry in data set [5] is reported as “Not Active”. For the same molecule, the CC50 entry with Huh-7 is on record as “Not Active”. Also, the Activity in the data set with dengue virus type 2 [10] was 65.3%; with Zika virus [8], 26.3%.
